ERAP1 HTS inh = ERAP1 (human) enzyme inhibition. Q9NZ08. recombinant ERAP1, Leu-AMC fluorescence, 60 min. inhibition, % at 10.7 µM. hit rate 0.15% among 340,000;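 active means mean replicate inhibition of at least 30%, or all replicates individually reaching that 30% level; inactive means mean below 30% and not every replicate reaching it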
ERp5 inh = inhibitors of human ERp5. Q15084. ERp5 insulin aggregation, absorbance 650 nm, 90 min. inhibition, % at 9.99 µM. hit rate 0.05% among 350,000;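 active means mean replicate inhibition above about 25%, with every replicate also reaching it, limit read from the data, passing the limit was not always enough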
Target sequence (Q15084 whole entry, looked up): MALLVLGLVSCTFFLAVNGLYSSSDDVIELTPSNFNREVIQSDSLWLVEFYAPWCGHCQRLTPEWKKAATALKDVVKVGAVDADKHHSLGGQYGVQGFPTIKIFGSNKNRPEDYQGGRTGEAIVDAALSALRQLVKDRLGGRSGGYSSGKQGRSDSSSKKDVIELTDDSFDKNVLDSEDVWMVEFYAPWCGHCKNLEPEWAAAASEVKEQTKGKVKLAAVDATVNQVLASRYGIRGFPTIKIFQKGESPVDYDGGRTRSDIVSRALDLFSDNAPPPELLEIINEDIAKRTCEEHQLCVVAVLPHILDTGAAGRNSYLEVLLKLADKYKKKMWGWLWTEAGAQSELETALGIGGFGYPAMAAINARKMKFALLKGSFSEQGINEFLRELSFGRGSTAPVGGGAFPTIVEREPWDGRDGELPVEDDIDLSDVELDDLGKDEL
CAL PDZ FP-1 = inhibitors of human CAL PDZ peptide binding; purified CAL PDZ, TMR-peptide fluorescence polarization, 1 h; inhibition, % at 24.9 µM; hit rate 0.92% among 300,000; AID 602252;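 active means mean inhibition of at least 30% with at least half of replicates also reaching 30%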
Rin1 Abl inh = human Rin1-Abl interaction inhibition | P00519+Q13671 | TR-FRET Rin1/Abl binding, biochemical | inhibition, % at 7.35 µM | hit rate 0.4% among 360,000 | AID 588664; in the data active means inhibition above about 5%, passing the limit was not always enough
PDI turbidity = inhibitors of human protein disulfide isomerase | PDI insulin aggregation turbidity, A650, 90 min | inhibition, % at 10 µM | hit rate 0.052% among 350,000;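 active means mean inhibition across replicates of 30% or more, whatever share of single replicates reach that level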
CAL PDZ FP-2 = inhibitors of human CAL PDZ peptide binding; purified CAL PDZ, TMR-peptide fluorescence polarization, 1 h; Q9HD26; AID 504414; hit rate 0.02% among 330,000; inhibition, % at 20 µM;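 active means highest replicate inhibition of at least 40%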
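Read-out basis: mP drop reported as inhibition | Assay system: Tagged CAL PDZ protein CerCALP, purified | Benchmarks: Unlabelled peptide for full inhibition, DMSO wells as neutral | Schedule: 1 h incubation at room temperature before polarization reading | Buffer or medium: Sodium phosphate/NaCl buffer pH 7.4 with TCEP, IgG, Thesit | Doses: Single point, 20 µM | Measured by: Fluorescence polarization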
Hits are given with their value; . = inactive; / = no result given. Hits are enriched below; roughly 1.1% of the tested compounds scored in any of these assays.

SMILES | ERAP1 HTS inh | ERp5 inh | CAL PDZ FP-1 | Rin1 Abl inh | PDI turbidity | CAL PDZ FP-2
CCOC(=O)N1CCN(S(=O)(=O)c2ccc(OC)c(Cl)c2Cl)CC1 | / | / | . | . | . | .
COc1ccccc1-[n+]1c(C)cc(/C=C2\Sc3ccccc3N2C)cc1C | . | . | 52.7 | . | . | .
Cc1c(C(=O)NNC(=O)c2csc(N3CCOCC3)n2)cccc1[N+](=O)[O-] | . | . | . | . | . | .
CCOC(=O)c1[nH]c2ccc(Br)cc2c1NC(=O)CCN1CCN(C(=O)OCC)CC1 | / | / | . | . | . | .
CCCNC(=O)C[C@@H]1CC[C@@H]2[C@H](COC[C@H](O)CN2Cc2ccncc2)O1 | . | . | / | / | / | /
O=C(COC(=O)c1ccc2c(c1)OCO2)NCc1ccc(Cl)cc1 | / | / | 61.0 | . | . | /
O=C(Nc1ccc(Cl)cc1)N1CCN(C(=O)C2CCCO2)CC1 (centres undefined) | . | . | . | . | . | .
CC(C)C[C@@H](CO)NS(=O)(=O)c1c(F)cccc1F | . | . | 35 | . | . | .
COc1ccc(-n2nc3c(c2NC(=O)c2ccco2)CS(=O)(=O)C3)cc1 | . | . | 76 | . | . | .
Cc1cc(CN(C)C(=O)c2cc(COc3ccc4ncccc4c3)on2)on1 | / | . | 76.4 | . | . | .
CCSc1nnc(NC(=O)CCNC(=O)c2ccccc2Cl)s1 | . | . | 115.2 | . | . | .
COc1ccc(NC(=O)Nc2ccc3c(c2)CC(=O)N([C@H](C)CO)C[C@H](C)[C@H](CN(C)C(=O)NC2CCCCC2)O3)cc1 | . | . | / | / | / | /
CO[C@@H]1CN(C)C(=O)c2ccc(NC(=O)NC(C)C)cc2OC[C@H](C)N(C)C[C@H]1C | . | . | / | / | / | /
C/C(=N\NC(=O)c1ccc2c(c1)OCO2)c1ccco1 | . | . | 50 | . | . | .
C[C@@H]1CN([C@H](C)CO)C(=O)Cc2cc(NC(=O)NC3CCCCC3)ccc2O[C@H]1CN(C)CC1CCCCC1 | . | . | / | / | / | /
Cn1nnnc1SCC(=O)Nc1nn(-c2ccccc2)nc1C(N)=O | . | . | 55.4 | . | . | .
CCN1C(=O)CS/C1=N\S(=O)(=O)c1ccccc1 | / | . | 76 | . | . | .
CN(CCOc1ccccc1)C(=O)c1cc([N+](=O)[O-])ccc1N1CCOCC1 | . | . | 33.0 | . | . | .
COc1ccc(-c2c(NC(=O)C(C)C)n(C)c3ccccc3c2=O)cc1 | . | . | . | . | . | .
Cc1cc(/C=C2\SC(=S)N(C)C2=O)c(C)n1-c1ccc(O)cc1 | . | . | . | . | 75 | .
O=C(NCC[C@@H]1CC[C@@H](NC(=O)c2cccnc2)[C@H](CO)O1)Nc1ccc(C(F)(F)F)cc1 | . | . | / | / | / | /
Cc1onc(-c2c(Cl)cccc2Cl)c1C(=O)N1CCN(c2ccccc2)CC1 | . | . | . | . | . | .
C[C@@H]1CN([C@@H](C)CO)C(=O)c2cc(NC(=O)Nc3ccc(C(F)(F)F)cc3)ccc2O[C@@H]1CN(C)C(=O)Nc1ccc(C(F)(F)F)cc1 | . | . | / | / | / | /
CCN(CC)C(=O)CSc1nnc([C@H](Cc2c[nH]c3ccccc23)NC(=O)OC(C)(C)C)o1 | / | / | . | . | 56 | /
C=C(C)Cn1c(N2CCN(c3ccc(OC)cc3)CC2)nc2c1c(=O)n(C)c(=O)n2C | . | . | . | . | . | .
SMILES | ERAP1 HTS inh | ERp5 inh | CAL PDZ FP-1 | Rin1 Abl inh | PDI turbidity | CAL PDZ FP-2
CCOC(=O)CN1NC2(CCCCCC2)NC1=S | 35 | . | / | . | . | .
Cc1c(C(=O)N2CCCCC2)oc2ccc(Br)cc12 | . | . | . | . | . | .
O=C(c1ccco1)N1CCCC(N2CCN(c3ccccc3F)CC2)C1 (centres undefined) | . | . | . | . | . | .
COc1cc2c(c(OC3OC(CO)C(O)C(O)C3O)c1)C(=O)CC(c1ccc(O)cc1)O2 (centres undefined) | . | . | / | / | / | /
O=C1c2ccccc2NC(c2cccc(O)c2)N1NS(=O)(=O)c1ccccc1 (centres undefined) | 38 | . | . | . | . | .
COc1ccccc1C#Cc1cnc2c(c1)C(=O)N([C@@H](C)CO)C[C@H](C)[C@@H](CN(C)S(=O)(=O)c1cn(C)cn1)O2 | . | . | / | / | / | /

Screening results from PubChem.
